The record followed here is ChEMBL document CHEMBL2086232, “Exploration of the SAR of anti-invasive chalcones: synthesis and biological evaluation of conformationally restricted analogues” (Bioorg Med Chem, 2012).

Activity calls are given as the source filed them. The rule behind the calls is not given here.

The test system of data set [1] is MCF7/6. As to the kind of experiment: Antiinvasive activity against human MCF7/6 cells assessed as inhibition of cell invasion across chick precultured heart fragments at 0.1 umol/L after 8 days by chick heart invasion assay. It is filed as functional, cell-based. In short, it runs like this: (§1)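 Heart fragments from 9-day-old chick embryos were precultured, then confronted with aggregates of invasive human MCF-7/6 mammary carcinoma cells with test compound present. Replicate cultures were graded at each concentration.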

Data set [2] in a line: Toxicity against chick precultured heart fragments at 10 umol/L after 8 days by histological analysis. It is filed as tissue-based, Gallus gallus. As to conditions: chicken, 192 h, 10 µM.
A short description of data set [3]: Cytotoxicity against human MCF7/6 cells at 10 umol/L after 8 days by histological analysis. It is filed as cell-based. To be noted: mcf7/6, 192 h, 10 µM. Summed up: (§2)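 Chick heart confronting cultures (9-day-old embryo precultured heart fragments plus MCF-7/6 aggregates, compound present) were examined on 7-µm histological sections. Replicate cultures were graded per concentration.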

Data set [4] has as its system MCF7/6. As to the kind of experiment: Antiinvasive activity against human MCF7/6 cells assessed as inhibition of cell invasion across chick precultured heart fragments at 1 umol/L after 8 days by chick heart invasion assay. It counts as functional, cell-based. In short, it runs like this:
as §1

A short description of data set [5]: Cytotoxicity against human MCF7/6 cells at 100 umol/L after 8 days by histological analysis. It is filed as cell-based. As to conditions: mcf7/6, 192 h, 100 µM. In short, it runs like this: as §2
The test system of data set [6] is MCF7/6. In words: Antiinvasive activity against human MCF7/6 cells assessed as inhibition of cell invasion across chick precultured heart fragments at 10 umol/L after 8 days by chick heart invasion assay. It is filed as functional, cell-based. Summed up: as §1
The test system of data set [7] is MCF7/6. In words: Antiinvasive activity against human MCF7/6 cells assessed as inhibition of cell invasion across chick precultured heart fragments at 100 umol/L after 8 days by chick heart invasion assay. It is filed as functional, cell-based. In short, it runs like this:
as §1

As to `COc1cc(-c2oncc2-c2ccc(F)cc2)cc(OC)c1OC`, the result with MCF7/6 [1] was inactive. Further, the Activity result in data set [2], in data set [3] and in data set [5] was “Toxic” throughout. The outcome in the data set with MCF7/6 [4] and in the data set with MCF7/6 [6] was Active.
In the case of `COc1ccc(-c2cc(-c3ccc(Cl)cc3)on2)cc1`, the outcome in the data set with MCF7/6 [4] and with MCF7/6 [6] was inactive.
With `COc1cc(C(=O)Cc2ccc(F)cc2)cc(OC)c1OC`, the result in the data set on MCF7/6 [1], in the data set with MCF7/6 [4] and with MCF7/6 [6] was inactive. For the same molecule, in the data set on MCF7/6 [7], the outcome was Active. Also, the Activity result in data set [5] is on record as “Toxic”.
As for `COc1cc(-c2cc(-c3ccc(F)cc3)on2)cc(OC)c1OC`, the outcome in the data set on MCF7/6 [1] and in the data set on MCF7/6 [4] was inactive. Further, the result in the data set with MCF7/6 [7] and in the data set on MCF7/6 [6] was Active. In addition, in data set [5], the Activity result is on record as “Toxic”.
As for `COc1ccc(C2=NOC(c3ccc(Cl)cc3)C2)cc1` (stereo not given), the outcome in the data set with MCF7/6 [7] and in the data set with MCF7/6 [4] was inactive.
